Measured values published in ChEMBL document CHEMBL3352584, “Novel DNA gyrase inhibiting spiropyrimidinetriones with a benzisoxazole scaffold: SAR and in vivo characterization” (J Med Chem, 2014).
Converted amounts (≈) assume the structure as drawn.

Assays:
DNA gyrase = DNA gyrase (Escherichia coli, UniProt P0AES4+P0AES6); assay: Inhibition of Escherichia coli DNA gyrase using fluorescence-tagged DNA by fluorescenct polarization assay; format: protein-complex assay
In short: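 E. coli DNA gyrase supercoiling assay. The read-out was differential binding of a fluorescence-tagged DNA to relaxed versus supercoiled DNA, giving IC50.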

Haemophilus influenzae = assay: Antimicrobial activity against Haemophilus influenzae by broth microdilution method; format: functional
In short: (§1)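 Broth microdilution following CLSI guidelines. Values under 12.5 μM are averages of three or more replicates.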

Streptococcus pneumoniae = assay: Antimicrobial activity against Streptococcus pneumoniae by broth microdilution method; format: functional; in short: as §1
Staphylococcus aureus [1] = assay: Antimicrobial activity against methicillin-sensitive Staphylococcus aureus by broth microdilution method; format: functional; in short: as §1
Staphylococcus aureus [2] = assay: Antimicrobial activity against methicillin-resistant and quinolone-resistant Staphylococcus aureus by broth microdilution method; format: functional; in short: as §1
Streptococcus pyogenes = assay: Antimicrobial activity against Streptococcus pyogenes by broth microdilution method; format: functional; in short: as §1
Escherichia coli [3] = assay: Antimicrobial activity against Escherichia coli by broth microdilution method; format: functional; in short: as §1
[4] = Fraction unbound in human plasma at 10 uM after 16 hrs by LC-MS/MS analysis; format: ADME, cell-free
In short: (§2)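 Compound at 10 μM in human, rat or mouse plasma, equilibrium dialysis against buffer at 37 °C for 16 h. Buffer and plasma concentrations measured by LC-MS/MS, and the free fraction taken from their ratio.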

Escherichia coli [5] = assay: Antimicrobial activity against tolC-deficient Escherichia coli by broth microdilution method; format: functional; in short: as §1
[6] = Solubility of the compound; format: physicochemical
Staphylococcus aureus [7] = assay: Antimicrobial activity against wild-type Staphylococcus aureus 516 by broth microdilution method; format: functional; in short: as §1
Staphylococcus aureus [8] = assay: Antimicrobial activity against Staphylococcus aureus 2792 harboring wild-type GyrA and GyrB R144A mutant by broth microdilution method; format: functional
Staphylococcus aureus [9] = assay: Antimicrobial activity against Staphylococcus aureus 2375 harboring GyrA S84L mutant, GyrB R144A mutant and ParC S80Y/E84G/V693M mutant and ParE N141S mutant by broth microdilution method; format: functional
Staphylococcus aureus [10] = assay: Antimicrobial activity against methicillin-sensitive Staphylococcus aureus by broth microdilution method in presence of 50% human serum; format: functional
In short: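 CLSI broth microdilution against methicillin-sensitive S. aureus, run with 50% human serum added to the medium to reflect plasma protein binding. Values under 12.5 μM are averages of three or more replicates.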

[11] = Fraction unbound in mouse plasma at 10 uM after 16 hrs by LC-MS/MS analysis; format: ADME, cell-free; in short: as §2
[12] = Clearance in rat at 3 mg/kg, iv or at 10 mg/kg, po by LC-MS/MS method; format: ADME, organism-based; settings: in vivo
In short: (§3)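 Male mice (CD-1) or male Wistar Hannover rats, three per experiment, given a 15 min iv infusion at 3 mg/kg or oral dosing at 10 mg/kg. Vehicle was DMA:TEG:saline 40/40/20 for mice and meglumine/cyclodextrin for rats. Serial jugular blood was taken over 0–24 h, plasma analysed by LC-MS/MS, and a noncompartmental analysis used. Mean values are given.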

[13] = Bioavailability in mouse at 3 mg/kg, iv or at 10 mg/kg, po by LC-MS/MS method; format: ADME, organism-based; settings: in vivo; in short: as §3
[14] = Clearance in mouse at 3 mg/kg, iv or at 10 mg/kg, po by LC-MS/MS method; format: ADME, organism-based; settings: in vivo; in short: as §3
[15] = Fraction unbound in rat plasma at 10 uM after 16 hrs by LC-MS/MS analysis; format: ADME, cell-free; in short: as §2
[16] = Bioavailability in rat at 3 mg/kg, iv or at 10 mg/kg, po by LC-MS/MS method; format: ADME, organism-based; settings: in vivo; in short: as §3

Row | SMILES | IC50 (DNA gyrase) [nM] | MIC (Haemophilus influenzae) [µM] | MIC (Streptococcus pneumoniae) [µM] | MIC (Staphylococcus aureus [1]) [µM] | MIC (Staphylococcus aureus [2]) [µM] | MIC (Streptococcus pyogenes) [µM] | MIC (Escherichia coli [3]) [µM] | fraction unbound at 16 h, 10 µM [4] | MIC (Escherichia coli [5]) [µM] | solubility [6] [µM] | MIC (Staphylococcus aureus [7]) [µg/mL] | MIC (Staphylococcus aureus [8]) [µg/mL] | MIC (Staphylococcus aureus [9]) [µg/mL] | MIC (Staphylococcus aureus [10]) [µM] | fraction unbound at 16 h, 10 µM [11] | clearance [12] [mL/min/kg] | bioavailability [13] [%] | clearance [14] [mL/min/kg] | fraction unbound at 16 h, 10 µM [15] | bioavailability [16] [%]
1 | C[C@@H]1CN2c3c(cc4c(N)noc4c3F)CC3(C(=O)NC(=O)NC3=O)[C@H]2[C@H](C)O1 | 260 | 1.6 (≈ 0.645 µg/mL) | 6.2 (≈ 2.5 µg/mL) | 25 (≈ 10.1 µg/mL) | 50 (≈ 20.2 µg/mL) | 3.1 (≈ 1.25 µg/mL) | 100 (≈ 40.3 µg/mL) | 0.13 | ≤ 0.2 | 330 (≈ 133 µg/mL) |  |  |  |  |  |  |  |  |  | 
2 | COc1noc2c(F)c3c(cc12)CC1(C(=O)NC(=O)NC1=O)[C@H]1[C@H](C)O[C@H](C)CN31 | 970 | 3.1 (≈ 1.3 µg/mL) | 25 (≈ 10.5 µg/mL) | 3.1 (≈ 1.3 µg/mL) | 3.1 (≈ 1.3 µg/mL) | 6.2 (≈ 2.59 µg/mL) | 200 (≈ 83.7 µg/mL) | 0.09 | ≤ 0.2 | 510 (≈ 213 µg/mL) |  |  |  |  |  |  |  |  |  | 
3 | C[C@H]1COc2c(N3CCN(C)CC3)c(F)cc3c(=O)c(C(=O)O)cn1c23.C[C@H]1COc2c(N3CCN(C)CC3)c(F)cc3c(=O)c(C(=O)O)cn1c23.O [LEVOFLOXACIN] |  |  |  |  |  |  |  |  |  |  | 0.13 | 0.25 | > 16 |  |  |  |  |  |  | 
4 | Cc1noc2c(F)c3c(cc12)CC1(C(=O)NC(=O)NC1=O)C1C(C)OC(C)CN31 (racemic) | 380 | 2.5 (≈ 1.01 µg/mL) | 21 (≈ 8.45 µg/mL) | 2.8 (≈ 1.13 µg/mL) | 2.5 (≈ 1.01 µg/mL) |  | 100 (≈ 40.2 µg/mL) | 0.063 | 0.3 (≈ 0.121 µg/mL) | > 1000 |  |  |  |  |  |  |  |  |  | 
5 | O=C(O)c1cn(C2CC2)c2cc(N3CCNCC3)c(F)cc2c1=O [CIPROFLOXACIN] |  | < 0.1 | 1.5 (≈ 0.497 µg/mL) | 0.91 (≈ 0.302 µg/mL) | 96 (≈ 31.8 µg/mL) | 1.5 (≈ 0.497 µg/mL) | 0.06 (≈ 0.0199 µg/mL) |  | < 0.1 |  |  |  |  |  |  |  |  |  |  | 
6 | Cc1noc2c(Cl)c3c(cc12)CC1(C(=O)NC(=O)NC1=O)C1C(C)OC(C)CN31 (racemic) | 370 | 3.1 (≈ 1.3 µg/mL) | 50 (≈ 20.9 µg/mL) | 6.2 (≈ 2.6 µg/mL) | 12 (≈ 5.03 µg/mL) | 25 (≈ 10.5 µg/mL) | 200 (≈ 83.8 µg/mL) | 0.03 | ≤ 0.2 | 330 (≈ 138 µg/mL) |  |  |  | 50 |  |  |  |  |  | 
7 | CC(=O)NC[C@H]1CN(c2ccc(N3CCOCC3)c(F)c2)C(=O)O1 [LINEZOLID] | > 32000 | 23 (≈ 7.76 µg/mL) | 3.1 (≈ 1.05 µg/mL) | 6.2 (≈ 2.09 µg/mL) | 6.2 (≈ 2.09 µg/mL) | 3.1 (≈ 1.05 µg/mL) | > 200 | 0.71 | 20 (≈ 6.75 µg/mL) |  |  |  |  | 12 |  |  |  |  |  | 
8 | COCc1noc2c(F)c3c(cc12)CC1(C(=O)NC(=O)NC1=O)C1C(C)OC(C)CN31 (racemic) | 1600 | 12 (≈ 5.19 µg/mL) | 12 (≈ 5.19 µg/mL) | 3.1 (≈ 1.34 µg/mL) | 6.2 (≈ 2.68 µg/mL) | 6.2 (≈ 2.68 µg/mL) | 200 (≈ 86.5 µg/mL) | 0.096 | ≤ 0.2 | 180 (≈ 77.8 µg/mL) |  |  |  |  |  |  |  |  |  | 
9 | C[C@@H]1CN2c3c(cc4c(C(F)F)noc4c3F)CC3(C(=O)NC(=O)NC3=O)[C@H]2[C@H](C)O1 | 480 | 0.62 (≈ 0.272 µg/mL) | 3.1 (≈ 1.36 µg/mL) | 0.39 (≈ 0.171 µg/mL) | 0.39 (≈ 0.171 µg/mL) | 1.2 (≈ 0.526 µg/mL) | 25 (≈ 11 µg/mL) | 0.028 | ≤ 0.2 | > 1000 |  |  |  | 3.1 | 0.044 | 1 | 95 | 47 | 0.043 | 87
